The source of these data is ChEMBL document CHEMBL1157101, “A series of alpha-heterocyclic carboxaldehyde thiosemicarbazones inhibit topoisomerase IIalpha catalytic activity” (J Med Chem, 2010).

One test has as its system MDA-MB-231. Kind of test: Antiproliferative activity against human MDA-MB-231 cells after 72 hrs by sulforhodamine B assay. The format is functional, cell-based. To be noted: MDA-MB-231, 72 h. An outline of the steps: (§1)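 Cells seeded and exposed in triplicate to graded compound concentrations for 72 h. Suspension cells read by MTT conversion to coloured product; adherent cells read by sulforhodamine B. IC50 (50% growth inhibition versus untreated control) derived by the Logit method.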

In another test the test system is MDA-MB-435. Nature of the test: Antiproliferative activity against human MDA-MB-435 cells after 72 hrs by sulforhodamine B assay. Format: functional, cell-based. Conditions: MDA-MB-435, 72 h. In a few lines: as §1
A further test has as its system U-937. Nature of the test: Antiproliferative activity against human U937 cells after 72 hrs by sulforhodamine B assay. To be noted: U-937, 72 h. Format: functional, cell-based. In a few lines:
as §1

A further test deals with HL60/MX2. Kind of test: Cytotoxicity against human HL60/MX2 cells. The format is functional, cell-based.
Test [1] addresses DNA topoisomerase 2-alpha (Homo sapiens, UniProt P11388). Kind of test: Inhibition of human topoisomerase 2alpha ATPase domain assessed as ATP hydrolysis. In a few lines:
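NADH-coupled ATPase assay at 37 °C in 100 μL. Contains 2 μg Topo IIα ATPase domain (or 18 nM Topo IIα), 0.2 μg pBR322, 1 mM ATP, 2 mM PEP, 0.16 mM NADH, 5 U pyruvate kinase and 8 U lactate dehydrogenase.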

Activity calls are given as the source filed them. The rule behind the calls is not given here.

Sequence of DNA topoisomerase 2-alpha (P11388 whole entry, the tested form may be a part): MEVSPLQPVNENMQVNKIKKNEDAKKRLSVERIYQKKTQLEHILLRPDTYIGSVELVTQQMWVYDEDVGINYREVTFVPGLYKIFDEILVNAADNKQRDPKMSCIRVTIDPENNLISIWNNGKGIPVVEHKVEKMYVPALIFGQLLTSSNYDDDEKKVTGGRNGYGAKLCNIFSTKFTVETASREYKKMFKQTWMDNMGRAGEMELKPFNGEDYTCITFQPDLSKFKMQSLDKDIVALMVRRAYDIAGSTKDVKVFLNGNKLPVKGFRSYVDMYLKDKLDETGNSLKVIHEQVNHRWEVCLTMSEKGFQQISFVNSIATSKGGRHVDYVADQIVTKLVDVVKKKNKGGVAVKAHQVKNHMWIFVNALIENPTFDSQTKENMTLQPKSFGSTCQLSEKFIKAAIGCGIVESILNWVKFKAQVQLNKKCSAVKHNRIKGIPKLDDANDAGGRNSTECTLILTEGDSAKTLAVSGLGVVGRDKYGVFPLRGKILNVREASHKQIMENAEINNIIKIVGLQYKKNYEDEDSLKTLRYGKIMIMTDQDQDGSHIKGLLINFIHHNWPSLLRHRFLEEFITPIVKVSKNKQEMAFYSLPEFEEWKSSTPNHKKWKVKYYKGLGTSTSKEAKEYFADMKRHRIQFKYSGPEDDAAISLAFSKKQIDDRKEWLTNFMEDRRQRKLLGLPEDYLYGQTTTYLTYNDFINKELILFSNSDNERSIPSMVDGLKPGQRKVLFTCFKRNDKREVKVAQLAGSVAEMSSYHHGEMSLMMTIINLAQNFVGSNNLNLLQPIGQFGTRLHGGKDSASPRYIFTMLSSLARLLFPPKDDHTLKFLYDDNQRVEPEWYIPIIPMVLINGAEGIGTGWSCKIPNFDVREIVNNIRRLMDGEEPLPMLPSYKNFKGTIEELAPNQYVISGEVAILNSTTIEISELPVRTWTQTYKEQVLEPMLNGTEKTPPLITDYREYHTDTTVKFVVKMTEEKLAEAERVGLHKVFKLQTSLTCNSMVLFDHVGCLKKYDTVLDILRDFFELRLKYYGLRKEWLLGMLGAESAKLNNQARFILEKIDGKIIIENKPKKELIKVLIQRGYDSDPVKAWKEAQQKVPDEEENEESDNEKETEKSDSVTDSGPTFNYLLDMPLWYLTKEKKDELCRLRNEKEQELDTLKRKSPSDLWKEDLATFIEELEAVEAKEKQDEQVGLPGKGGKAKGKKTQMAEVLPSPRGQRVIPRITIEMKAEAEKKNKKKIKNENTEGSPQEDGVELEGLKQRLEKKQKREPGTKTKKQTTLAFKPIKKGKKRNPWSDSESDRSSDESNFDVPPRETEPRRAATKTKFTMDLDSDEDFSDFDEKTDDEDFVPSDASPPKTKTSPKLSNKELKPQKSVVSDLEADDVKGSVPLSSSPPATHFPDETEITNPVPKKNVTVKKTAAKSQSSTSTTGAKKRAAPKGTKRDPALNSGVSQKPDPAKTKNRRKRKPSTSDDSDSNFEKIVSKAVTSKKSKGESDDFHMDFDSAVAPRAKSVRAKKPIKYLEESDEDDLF

Turning to `CN(C)C(=S)N/N=C/c1ccc2ccccc2n1`, the 50% inhibitory concentration (IC50) in the test on MDA-MB-231 was 20 nM; in the test with MDA-MB-435, 370 nM; in the test with U-937 it was 30 nM. In addition, in the test with HL60/MX2, the outcome was Active. The inhibition entry in test [1] was “Dose-dependent effect”.
